# How the values were obtained:
# [1] = biological target: T1, Alpha-1D adrenergic receptor (Homo sapiens, UniProt P25100); experiment: Displacement of [3H]prazosin from human recombinant alpha1D adrenoceptor expressed in CHO cells after 30 mins by liquid scintillation counting; format: cell-based
# T1 sequence (P25100 whole entry): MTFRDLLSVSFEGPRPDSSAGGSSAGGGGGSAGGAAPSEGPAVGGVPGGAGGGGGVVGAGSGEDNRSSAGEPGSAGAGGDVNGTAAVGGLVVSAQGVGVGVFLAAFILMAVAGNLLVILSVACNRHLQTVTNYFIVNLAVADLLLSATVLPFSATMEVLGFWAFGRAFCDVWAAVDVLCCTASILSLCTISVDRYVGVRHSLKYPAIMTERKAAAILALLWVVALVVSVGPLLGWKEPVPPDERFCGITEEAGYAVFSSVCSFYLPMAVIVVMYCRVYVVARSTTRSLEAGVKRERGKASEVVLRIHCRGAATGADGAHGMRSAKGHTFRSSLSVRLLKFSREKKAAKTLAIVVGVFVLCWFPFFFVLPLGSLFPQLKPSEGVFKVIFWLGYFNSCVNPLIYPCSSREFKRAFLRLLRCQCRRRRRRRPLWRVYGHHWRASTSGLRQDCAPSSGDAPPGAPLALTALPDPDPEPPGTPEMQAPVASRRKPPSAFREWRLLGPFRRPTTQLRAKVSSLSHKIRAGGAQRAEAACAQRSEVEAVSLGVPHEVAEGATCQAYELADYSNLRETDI
# Summary of the method: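 CHO cells were stably transfected by electroporation with each human α1 subtype. Membranes (70 µg protein) were incubated in 50 mM Tris pH 7.4 with 0.1–0.4 nM [3H]prazosin and competitor (1 pM–1 µM) for 30 min at 25 °C. Nonspecific binding with 10 µM tamsulosin. Filtration and scintillation counting. pKi from 2–3 experiments in duplicate.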
# [2] = biological target: T2, 5-hydroxytryptamine receptor 1A (Homo sapiens, UniProt P08908); experiment: Displacement of [3H]8-OH-DPAT from human recombinant 5-HT1A receptor expressed in HeLa cells after 30 mins by liquid scintillation counting; format: cell-based
# T2 sequence (P08908 whole entry): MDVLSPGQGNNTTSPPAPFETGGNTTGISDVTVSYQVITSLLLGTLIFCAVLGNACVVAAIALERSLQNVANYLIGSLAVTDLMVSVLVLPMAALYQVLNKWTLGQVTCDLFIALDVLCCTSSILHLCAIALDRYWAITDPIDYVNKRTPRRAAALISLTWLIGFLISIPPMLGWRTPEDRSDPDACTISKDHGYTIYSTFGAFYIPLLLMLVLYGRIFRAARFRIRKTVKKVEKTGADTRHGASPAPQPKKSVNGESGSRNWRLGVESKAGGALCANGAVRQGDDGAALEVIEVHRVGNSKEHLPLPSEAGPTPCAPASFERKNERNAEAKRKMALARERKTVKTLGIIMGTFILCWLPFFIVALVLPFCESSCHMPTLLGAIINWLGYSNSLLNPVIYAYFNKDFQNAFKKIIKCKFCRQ
# Summary of the method: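 HeLa cells stably carrying genomic clone G-21 were grown in DMEM with 10% FCS, then lysed in Tris/EDTA pH 7.4. Membranes (80–90 µg protein) were incubated in 50 mM Tris, 2.5 mM MgCl2, 10 µM pargyline, pH 7.4, with 1 nM [3H]8-OH-DPAT and competitor (1 pM–1 µM) for 30 min at 30 °C, in triplicate. Nonspecific binding with 10 µM 5-HT. pKi from 2–3 experiments.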
# [3] = biological target: T3, Alpha-1B adrenergic receptor (Rattus norvegicus) (UniProt P15823); experiment: Antagonist activity at alpha1B adrenoceptor in Wistar rat spleen assessed as phenylephrine-induced contractions after 30 mins
# T3 sequence (whole entry): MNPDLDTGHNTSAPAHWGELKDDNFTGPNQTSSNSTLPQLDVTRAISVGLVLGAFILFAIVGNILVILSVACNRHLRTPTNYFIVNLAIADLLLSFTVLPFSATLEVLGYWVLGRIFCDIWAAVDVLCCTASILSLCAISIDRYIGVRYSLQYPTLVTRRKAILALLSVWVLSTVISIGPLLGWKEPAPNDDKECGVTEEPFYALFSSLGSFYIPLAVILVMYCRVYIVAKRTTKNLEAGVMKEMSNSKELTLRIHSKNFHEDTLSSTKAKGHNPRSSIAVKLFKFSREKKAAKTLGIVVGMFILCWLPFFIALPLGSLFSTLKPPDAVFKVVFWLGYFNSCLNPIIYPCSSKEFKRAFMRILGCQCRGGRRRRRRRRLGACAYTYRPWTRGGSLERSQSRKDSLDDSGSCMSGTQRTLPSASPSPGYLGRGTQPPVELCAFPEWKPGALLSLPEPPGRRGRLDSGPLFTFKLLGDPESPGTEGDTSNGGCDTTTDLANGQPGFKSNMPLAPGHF
# Summary of the method: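 Spleen strips (bisected longitudinally) in Krebs with 4 µM propranolol, 1 g resting tension, 2 h equilibration. Cumulative phenylephrine curves recorded isometrically at 30 min intervals, the first discarded and the second used as control. Antagonist pre-equilibrated 30 min before a repeat agonist curve.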
# Rattus norvegicus [4] = organism: Rattus norvegicus; experiment: Selectivity ratio of Kb for alpha1D adrenoceptor in Wistar rat thoracic aorta to Kb for alpha1A adrenoceptor in Wistar rat vas deferans; format: tissue-based
# Rattus norvegicus [5] = organism: Rattus norvegicus; experiment: Selectivity ratio of Kb for alpha1D adrenoceptor in Wistar rat thoracic aorta to Kb for alpha1B adrenoceptor in Wistar rat spleen; format: tissue-based
# [6] = biological target: T4, Alpha-1A adrenergic receptor (Homo sapiens, UniProt P35348); experiment: Displacement of [3H]prazosin from human recombinant alpha1A adrenoceptor expressed in CHO cells after 30 mins by liquid scintillation counting
# T4 sequence (P35348 whole entry): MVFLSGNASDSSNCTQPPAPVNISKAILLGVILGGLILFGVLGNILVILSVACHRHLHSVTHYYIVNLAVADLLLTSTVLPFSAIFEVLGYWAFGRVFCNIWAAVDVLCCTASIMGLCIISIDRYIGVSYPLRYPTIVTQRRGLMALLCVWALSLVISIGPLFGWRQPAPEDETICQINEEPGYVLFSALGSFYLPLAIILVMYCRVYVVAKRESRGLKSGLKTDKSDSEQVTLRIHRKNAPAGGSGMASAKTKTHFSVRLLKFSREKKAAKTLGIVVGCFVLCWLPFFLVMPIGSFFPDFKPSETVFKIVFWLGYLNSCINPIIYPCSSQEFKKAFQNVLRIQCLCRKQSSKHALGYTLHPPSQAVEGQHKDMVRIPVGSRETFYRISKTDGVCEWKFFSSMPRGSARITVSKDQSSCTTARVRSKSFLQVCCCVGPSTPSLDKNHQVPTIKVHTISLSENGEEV
Compound,Ki [1],Ki [2],pKb [3],Ratio (Rattus norvegicus [4]),Ratio (Rattus norvegicus [5]),Ki [6]
COc1ccccc1N1CCN(CC2COC3(CCN(c4ccccn4)CC3)O2)CC1 (stereo not given),22.9 nM,8.91 nM,7.86,0.17,0.1,17.8 nM
COc1ccccc1N1CCN(CC2COC3(CCN(C(=O)Nc4ccccc4)CC3)O2)CC1 (stereo not given),13.2 nM,33.1 nM,8.18,1.09,0.12,12 nM
COc1ccccc1N1CCN(CC2COC3(CCN(c4ccccc4)CC3)O2)CC1 (stereo not given),8.13 nM,15.8 nM,7.56,0.44,0.74,6.46 nM
COc1ccccc1N1CCN(CC2COC3(CCN(C(=O)C4CCCN4)CC3)O2)CC1 (stereo not given),26.9 nM,36.3 nM,7.86,0.19,0.07,11.7 nM
COc1ccccc1N1CCN(CC2COC3(CCN(S(=O)(=O)c4ccc(Cl)cc4)CC3)O2)CC1 (stereo not given),7.08 nM,37.2 nM,7.36,1.35,1.02,6.46 nM
COc1ccccc1N1CCN(CC2COC3(CCNCC3)O2)CC1 (stereo not given),37.2 nM,158 nM,7.78,0.14,0.13,49 nM
COc1ccccc1N1CCN(CC2COC3(CCN(C(C)=O)CC3)O2)CC1 (stereo not given),89.1 nM,64.6 nM,7.72,0.2,0.05,60.3 nM
CCCCNC(=O)N1CCC2(CC1)OCC(CN1CCN(c3ccccc3OC)CC1)O2 (stereo not given),19.1 nM,79.4 nM,7.4,0.81,0.77,20 nM
COc1ccccc1N1CCN(CC2COC3(CCN(C(=O)NC(C)(C)C)CC3)O2)CC1 (stereo not given),35.5 nM,87.1 nM,7.42,0.08,0.13,12.6 nM
COc1ccccc1N1CCN(CC2COC3(CCSCC3)O2)CC1 (stereo not given),14.8 nM,9.33 nM,7.63,0.17,0.16,8.51 nM
COc1ccccc1N1CCN(CC2COC3(CCOCC3)O2)CC1 (stereo not given),25.1 nM,46.8 nM,7.17,0.6,1.44,17 nM
COc1ccccc1N1CCN(CC2COC3(CCN(S(=O)(=O)c4cccs4)CC3)O2)CC1 (stereo not given),9.77 nM,60.3 nM,8.05,0.64,0.16,7.94 nM
COc1ccccc1N1CCN(CC2COC3(CCN(C(=O)c4ccc(C(F)(F)F)cc4)CC3)O2)CC1 (stereo not given),11 nM,50.1 nM,8.33,0.31,0.09,10.2 nM
COc1ccccc1N1CCN(CC2COC3(CCS(=O)(=O)CC3)O2)CC1 (stereo not given),51.3 nM,81.3 nM,7.66,0.72,0.34,9.77 nM
COc1ccccc1N1CCN(CC2COC3(CCN(C(=O)c4ccco4)CC3)O2)CC1 (stereo not given),28.2 nM,42.7 nM,7.69,0.89,0.49,21.4 nM
COc1ccccc1N1CCN(CC2COC3(CCN(S(=O)(=O)c4ccc(OC(F)(F)F)cc4)CC3)O2)CC1 (stereo not given),26.3 nM,69.2 nM,7.74,2.45,0.42,8.91 nM
COc1ccccc1N1CCN(CC2COC3(CCN(Cc4ccccc4)CC3)O2)CC1 (stereo not given),4.68 nM,14.5 nM,7.18,7.58,26.3,6.76 nM
COc1ccccc1N1CCN(CC2COC3(CCN(C(=O)C(F)(F)F)CC3)O2)CC1 (stereo not given),417 nM,324 nM,8,3.39,0.31,> 1000 nM
COc1ccccc1N1CCN(CC2COC3(CCN(C(=O)c4ccccc4)CC3)O2)CC1 (stereo not given),20.4 nM,58.9 nM,8.19,0.55,0.18,10.7 nM
COc1ccccc1N1CCN(CC2COC3(CCN(S(=O)(=O)c4ccc([N+](=O)[O-])cc4)CC3)O2)CC1 (stereo not given),5.75 nM,24.5 nM,7.75,1.9,1.86,5.25 nM
COc1ccccc1N1CCN(CC2COC3(CCN(S(=O)(=O)c4ccccc4)CC3)O2)CC1 (stereo not given),12.3 nM,52.5 nM,7.94,0.37,0.13,7.94 nM
COc1ccccc1N1CCN(CC2COC3(CCN(C(=O)C4CCCCC4)CC3)O2)CC1 (stereo not given),39.8 nM,20.4 nM,7.33,1.17,0.49,30.9 nM
COc1ccccc1N1CCN(CC2COC3(CCCCC3)O2)CC1 (stereo not given),> 1000 nM,5.13 nM,6.72,12.6,14.4,
COc1ccccc1N1CCN(CC2COC3(CCN(S(C)(=O)=O)CC3)O2)CC1 (stereo not given),23.4 nM,145 nM,7.46,0.59,0.52,18.6 nM
COc1ccccc1N1CCN(CC2COC3(CCN(S(=O)(=O)c4cccc([N+](=O)[O-])c4)CC3)O2)CC1 (stereo not given),0.912 nM,43.7 nM,8.14,1.02,0.69,3.02 nM
COc1ccccc1N1CCN(CC2COC3(CCN(S(=O)(=O)c4ccc(C)cc4)CC3)O2)CC1 (stereo not given),10.7 nM,26.9 nM,7.91,0.36,0.11,4.57 nM

# Reference: ChEMBL document CHEMBL3351355, “Structure-affinity/activity relationships of 1,4-dioxa-spiro[4.5]decane based ligands at α1 and 5-HT1A receptors” (Eur J Med Chem, 2014)
